# Experimental data taken from the EternaBench riboswitch data.
# Test system: MS2 coat protein
# Assay: apparent Kd, MS2 coat protein; higher = weaker binding; RNA-MaP array; FMN 200 µM where present
# Summary of the method: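 Stalled E. coli RNA polymerase produced the designs on Illumina sequencing-chip clusters. SNAP-549-labelled MS2 coat protein was added from 0.7 or 1.5 nM, doubling to 3 µM, without and then with constant ligand, in 100 mM Tris-HCl pH 7.5, 80 mM KCl, 4 mM MgCl2, BSA, DTT, yeast tRNA and Tween-20. The apparent Kd is the median of filtered per-cluster fits of green signal normalised to red-channel RNA signal and control-cluster median Fmax.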
# [1] = designed as: ON switch for flavin mononucleotide, no ligand
# [2] = ligand present: flavin mononucleotide, designed as: ON switch for flavin mononucleotide
# [3] = designed as: OFF switch for flavin mononucleotide, no ligand
# [4] = ligand present: flavin mononucleotide, designed as: OFF switch for flavin mononucleotide
Sequence,apparent Kd [1] [nM],apparent Kd [2] [nM],apparent Kd [3] [nM],apparent Kd [4] [nM]
GGACGUCCCAUUAACAUGAGGAUCACCCAUGUCAAAAGACAUGAGGAUAUGGUACCUAAUUGGUACCAGAAGGCAUGGACGUCC,1210,106,,
GGACGUCUCGUUUACAUGAGGAUCACCCAUGUCGAUAGACAUGAGGAUAUGGAUCCGAAUCGGAUCCAGAAGGCAUGGACGUCC,486,35,,
GGACGUUACAUCUACAUGAGGAUCACCCAUGUCUCUUGAGAUGAGGAUAUGUAUACGAAUCGUUUAUAGAAGGCAUGAACGUCC,144,138,,
GGAGAACAUGAGGAUCACCCAUGUGGAUGGGCGCUAGGAUAUGCGAGAGGGUGGAGAGAAGCAGAAGGAGUGGAUA,62.2,54.5,,
GGAGACCUCACAGGAUAUGCUGGACUUUGUCCAGCAGAAGGGUGAAAACAUGAGGAUCACCCAUGUAUGGUCUCCAAAUUUAAU,183,13.7,,
GGAGACCUCACAGGAUAUGCUGGACUUUGUCCAGCAGAAGGGUGAAACAUGAGGAUCACCCAUGUUGGUCUCCAAAUAUUUAAU,660,54.1,,
GGAGCACACAUUAACAUGAGGAUCACCCAUGUCAAAAGACAUGAGGAUAUGGAUCCGAAAAGCAUCCAGAAGGCAUGGUGCUCC,567,184,,
GGAGCACACAUUAACAUGAGGAUCACCCAUGUCAAAAGACAUGAGGAUAUGGAUCCGAAAAGGAUCCAGAAGGCAUAGUGCUCC,301,15.7,,
GGAGCCGAUACUGAGGAUAUUCAUAUUAAAACAUGAGGAUCACCCAUGUAGGCCAGAAGGCCUUGGGAGAAGGCAGAUCGGCUCC,417,26,,
GGAGCCGGCACUGAGGAUAUUCAUAUUAAAACAUGAGGAUCACCCAUGUAGGCCAGAAGGCCUUGGGAGAAGGCAGGUCGGCCCG,381,28.4,,
GGAGCGAGCACAGGAUAUAGGCUAAAGGCUAGUCUAGAAGGGUGGGAUCAGACAUGAGGAUCACCCAUGUGUGUUUUUGCUCCA,86.3,686,,
GGAGCUCCUGACAUGAGGAUCACCCAUGUUCACUUAUUAAAUCAGGAUAUCGUCUCGAAACGAGACGAGAAGGGAUAUGCUCCU,7.67,7.01,,
GGAGGACAUGAGGAUCACCCAUGUGGAUGAUCGCUAGGAUAUGCGUAAAGGAGGAGUGGUGCAGAAGGAGUGGGAU,464,360,,
GGAGGACAUGAGGAUCACCCAUGUGGAUGGGCGCUAGGAUAUGCGAGAGGAUGGAGAGAAGCAGAAGGAGUGGGUU,150,107,,
GGAGGACAUGAGGAUCACCCAUGUGGAUGGGCGCUAGGAUAUGCGAGAGGGAAGAGUGGAGCAGAAGGAGUGGGUU,50.8,47.3,,
GGAGGACGAAACAUGAGGAUCACCCAUGUGUUAUAAUUAAUAUAGGAUAUGUUUAUACUUUUUGGGCAGAAGGAUGAUAAUGCU,21.9,16.9,,
GGAGUGUGAGGAUAUAUGGUGAAGGUGAAGAGAGAGGAGGAGUAGAAGGUACAUGAGGAUCACCCAUGUUUAGG,,,47,41.3
GGAUAGAACAGAGGAUAUACGUGCUAGAGAUACUAGCAAAAUUUCCUCACAUGAGGAUCACCCAUGUAGAAGGCUGUCCUAUCG,,,11.8,208
GGAUAGGACAGAGGAUAUACGUGCUAGAGAUACUAGCAAAAUUUCCUCACAUGAGGAUCACCCAUGUAGAAGGCUCUCCUAUCG,,,8.7,31.5
GGAUAGGACAGAGGAUAUACGUGCUAGAGAUACUAGCAAAAUUUCCUCACAUGAGGAUCACCCAUGUAGAAGGCUGUCAUAUCG,,,14.8,306
GGAUAGGACAGAGGAUAUACGUGCUAGAGAUAGUAGCAAAAUUUCCUCACAUGAGGAUCACCCAUGUAGAAGGCUGUCCUAUCG,,,19.6,365
GGAUAGGACAGAGGAUAUACGUGCUAGAGAUCCUAGCAAAAUUUCCUCACAUGAGGAUCACCCAUGUAGAAGGCUGUCCUAUCG,,,15.5,417
GGAUAGGACAGAGGAUAUACGUGCUAUAGAUACUAGCAAAAUUUCCUCACAUGAGGAUCACCCAUGUAGAAGGCUGUCCUAUCG,,,16.8,354
GGAUAGGACAGAGGAUAUACGUGCUCGAGAUACUAGCAAAAUUUCCUCACAUGAGGAUCACCCAUGUAGAAGGCUGUCCUAUCG,,,28.7,255
GGAUAGGACAGAGGAUAUGCCGAUAGGAUCUACUAUCGAAGAAUCCUCACAUGAGGAUCACCCAUGUAGAAGGCUGUCCUAUCG,,,23.8,131
GGAUAGGACUGAGGAUAUACGUGCUAGAGAUACUAGCAAAAUUUCCUCACAUGAGGAUCACCCAUGUAGAAGGCUGUCCUAUCG,,,7.13,42.3
GGAUAGUGAGGAUAUCGAUGUUAGGAGGAGGAGGUAGGAGGCGAGAAGGCACAUGAGGAUCACCCAUGUAUGGU,,,31.8,29.4
GGAUCCAACACAGGAUAUGCUGGACUUUGUCCAGCAGAAGGGUGAAGAACAUGAGGAUCACCCAUGUGGAUCCAUAUAUUUAAC,240,16.8,,

Sequence,apparent Kd [1] [nM],apparent Kd [2] [nM],apparent Kd [3] [nM],apparent Kd [4] [nM]
GGAUCGAAAGUGAGGAUAUGCUGGUCCUUGGAUCAGCAGAAGGCACAUGAGGAUCACCCAUGUUUCCACGGUCC,,,19.5,91
GGAUCGAAUGUGAGGAUAUGCUGGUCCUUGGAUCAGCAGAAGGCACAUGAGGAUCACCCAUGUGGUAACGGUCC,,,,554
GGAUCGAGAGUGAGGAUAUGCUGGUCCUUGGAUCAGCAGAAGGCACAUGAGGAUCACCCAUGUGGUUCCGAUCC,,,28.8,244
GGAUCGAGUGUGAGGAUAUACCACUGGAUACAGUGGUAGAAGGCACAUGAGGAUCACCCAUGUCCCUACGAUCC,,,32.9,204
GGAUCGAGUGUGAGGAUAUGCUGGUCCUUGGAUCAGCAGAAGGCACAUGAGGAUCACCCAUGUCCAAGCGGUCC,,,152,701
GGAUCUGCAGGAUAUAUAAAAUGGCGUGAUGGAUUGUCUGUACAUGAGGAUCACCCAUGUAGAAGGGCGUUCCA,,,29.1,58.3
GGAUGACAAAGUCAUCCAAUUCGAACAUGAGGAUCACCCAUGUAGGAUAUGCUUCUCAAAGAGAAGCAGAAGGACAUGUGCUUU,,,32.8,182
GGAUGACAAAGUCAUCCAUUACGAACAUGAGGAUCACCCAUGUAGGAUAUGCUUCUCAAAGAGAAGCAGAAGGACAUGUGUCUU,,,30.1,157
GGAUGAGAAACUCAUCCAUAACGAACAUGAGGAUCACCCAUGUAGGAUAUGCUACUCAAAGAGUAGCAGAAGGACAUGUGUCUU,,,29.6,144
GGAUUACAUGAGGAUCACCCAUGUGAGGAUAUCGAUGUCCUCAGUCGAGUGCGGGACUCGAGAAGGCACUUGGA,,,77,57.5
GGAUUUCCUGAGGAUAUUGUAUCACCUGAUUGAUAAGAAGGCAGAACAUGAGGAUCACCCAUGUGGGUACUCGG,,,134,135
GGAUUUCCUGAGGAUAUUGUAUCACCUGAUUGAUAAGAAGGCAGAACAUGAGGAUCACCCAUGUGGGUAUUCGG,,,92.9,88.4
GGCGCAGCGGAGAAGGACGUGGCUCGCCACCACGUAGGAUAUCCCUGUGUACCGAAUUGUUACAUGAGGAUCACCCAUGUGGAC,6.16,6.28,,
GGCGGCGCGGGCCACCGCAGAACCAGAAGGACAUGAGGAUCACCCAUGUAACAAAACAGGGCGGUGUAGGAUAUGGCAGGCCCG,,,41.9,89.5
GGCGGGAAUGAGAAGGGUCACAUGAGGAUCACCCAUGUGCUCUUCGCCGUGACAGGAUAUCAUUGCCGUCAGGUUAGAUUUUUG,,,8.42,24.7
GGCGUGUGAGGAUAUCUGAUGUCUAACUUCGGUUAGACAUCAGAGAAGGCACAUGAGGAUCACCCAUGUCCGCC,,,67.5,61.9
GGCUACGUUUCGUAGCAGCUAGGUGAGGAUAUUCAAUUUUUCACAUGAGGAUCACCCAUGUAUGUGAAGAAGGCGCCUAGAAAU,11.8,5.04,,
GGCUGGUAGCUAGGAUAUGGGCGGUCACAUGAGGAUCACCCAUGUCAACAUCAAAACCAGAUUAACCAGAAGGAGCUGCGGGUU,36,37.8,,
GGCUGUUUAGGAUAUACAUGAGGAUCACCCAUGUCGUUUAAUACAGACGGAUCCAACUGUAGAAGGAGAUGCCG,,,102,79.7
GGGAAGGUUAGAGGAUAUAUUGUGUGUGAGAGAAUAGAAGGCUAAACAUGAGACACACACAUGAGGAUCACCCAUGUUAUGUUU,147,91,,
GGGAGUGGAGGGAAUAACAUGAGGAUCACCCAUGUAUGGGAGAGAAGGCAGAUUGGAGGGCGAUCUGAGGAUAUUUAGACUCUU,13.1,10.7,,
GGGAUCACCGUCAGGAUAUGUGACCGUACUAUCGGGCAGAAGGGACAUGAGGAUCACCCAUGUUGUCGUAGACU,,,20.7,58.1
GGGAUGCUAGGAUAUACAUCGGGCUCCAGGAUGUUCCGGGAACAUGAGGAUCACCCAUGUAGAAGGAGCGUAUG,,,80.4,50.6
GGGAUUAAGGCAGGAUAUCCGGGUUGGCCUCGACAUGAGGAUCACCCAUGUGGAGAAGGGCCGAUUGCCCGUAGGGUGAUCAAG,,,274,108
GGGCCCGAGGUGAGGAUAUUGUGCAUGGCGAGUGACAAGAAGGUACAUGAGGAUCACCCAUGUGAUACCGACCU,,,451,371
GGGCCCGGAGGAUAUACAUGAGGAUCACCCAUGUAUCUGGGUCUUAUUGGGCUCGGGUGUAGAAGGCCGGGCCC,,,11.8,13.8
GGGCCCGGAGGAUAUACAUGAGGAUCACCCAUGUAUGUGUGUGUUAUUGCGCGCGCGUGUAGAAGGCCGGGCCC,,,19.9,80.2
